These results are taken from ChEMBL document CHEMBL1140106, “Blocking estrogen signaling after the hormone: pyrimidine-core inhibitors of estrogen receptor-coactivator binding” (J Med Chem, 2008).

One assay addresses Estrogen receptor beta (Homo sapiens, UniProt Q92731). Put plainly: Binding affinity to ERbeta assessed as inhibition of fluorescein-labeled nuclear receptor domain of steroid receptor coactivator 3 by TR-FRET assay. Background: In TR-FRET formats the signal depends on donor and acceptor labels being close together.
A further assay addresses T1, Estrogen receptor (Homo sapiens, UniProt P03372).
T1 sequence (P03372 whole entry): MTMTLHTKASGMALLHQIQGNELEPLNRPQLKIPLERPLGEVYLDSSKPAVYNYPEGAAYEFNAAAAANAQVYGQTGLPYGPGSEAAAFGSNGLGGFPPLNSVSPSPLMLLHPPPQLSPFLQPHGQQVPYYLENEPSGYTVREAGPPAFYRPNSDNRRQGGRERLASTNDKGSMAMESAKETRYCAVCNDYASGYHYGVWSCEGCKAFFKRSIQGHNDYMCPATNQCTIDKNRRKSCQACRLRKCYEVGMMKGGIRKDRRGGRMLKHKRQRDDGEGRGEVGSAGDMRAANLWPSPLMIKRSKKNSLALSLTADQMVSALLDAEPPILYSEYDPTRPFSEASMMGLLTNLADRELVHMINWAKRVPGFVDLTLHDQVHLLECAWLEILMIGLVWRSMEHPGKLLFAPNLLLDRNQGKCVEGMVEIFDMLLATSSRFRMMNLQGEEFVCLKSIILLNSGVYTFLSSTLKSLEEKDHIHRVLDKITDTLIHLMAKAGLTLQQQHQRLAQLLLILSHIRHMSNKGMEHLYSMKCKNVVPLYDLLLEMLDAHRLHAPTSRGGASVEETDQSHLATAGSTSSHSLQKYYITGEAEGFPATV
Put plainly: Binding affinity to ERalpha assessed as inhibition of fluorescein-labeled nuclear receptor domain of steroid receptor coactivator 3 by TR-FRET assay. In short, it runs like this: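 Fluorescein-SRC-3-NRD (50 nM) was then added for 1 h at room temperature in the dark. Buffer: 20 mM Tris pH 7.5, 0.01% NP40, 50 mM NaCl. SRC-1 Box II peptide served as positive control.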

Sequence of Estrogen receptor beta (Q92731 whole entry, the tested form may be a part): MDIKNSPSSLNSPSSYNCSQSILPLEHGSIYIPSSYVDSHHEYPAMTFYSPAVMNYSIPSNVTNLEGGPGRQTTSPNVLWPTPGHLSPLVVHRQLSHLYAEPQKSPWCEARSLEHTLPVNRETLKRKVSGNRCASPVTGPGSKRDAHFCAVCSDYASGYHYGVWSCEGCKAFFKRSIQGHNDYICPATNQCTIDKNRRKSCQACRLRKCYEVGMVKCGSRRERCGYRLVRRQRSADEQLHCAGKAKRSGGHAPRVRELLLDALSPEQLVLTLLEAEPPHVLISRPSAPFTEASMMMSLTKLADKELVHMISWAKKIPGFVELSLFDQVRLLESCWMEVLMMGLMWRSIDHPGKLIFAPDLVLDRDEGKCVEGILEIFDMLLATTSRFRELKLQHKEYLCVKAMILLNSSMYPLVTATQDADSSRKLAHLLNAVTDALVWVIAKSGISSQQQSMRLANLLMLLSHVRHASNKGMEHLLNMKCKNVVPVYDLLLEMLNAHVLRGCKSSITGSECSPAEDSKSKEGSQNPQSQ

Consider `CC(C)CNc1cc(CCc2ccccc2)nc(NCc2ccccc2)n1`, for which, on Estrogen receptor beta, the inhibitory constant (Ki) is greater than 1000 µM.
Consider `c1ccc(CCc2cc(CCc3ccccc3)nc(NCc3ccccc3)n2)cc1`, for which the Ki at Estrogen receptor beta and at Estrogen receptor was greater than 1000 µM in each case.
As for `CC(C)(C)OC(=O)N(Cc1cccc2ccccc12)c1cc(CCc2cccc3ccccc23)nc(NCc2ccccc2)n1`, the Ki at Estrogen receptor beta and at Estrogen receptor was greater than 1000 µM each time.
Consider `c1ccc(CNc2cc(CCc3cccc4ccccc34)nc(NCc3ccccc3)n2)cc1`, for which the Ki on Estrogen receptor beta and on Estrogen receptor was greater than 1000 µM throughout.
Turning to `CC(C)CNc1cc(NCC(C)C)nc(CCc2cccc3ccccc23)n1`, the Ki at Estrogen receptor beta and on Estrogen receptor was greater than 1000 µM each time.
`CC(C)CNc1cc(CCc2cccc3ccccc23)nc(NCc2ccccc2)n1`: the Ki on Estrogen receptor beta and at Estrogen receptor was greater than 1000 µM in each case.
For the molecule `CC(C)CSc1cc(CCc2ccccc2)nc(SCC(C)C)n1`, the Ki at Estrogen receptor beta and on Estrogen receptor was greater than 1000 µM throughout.
For the molecule `CC(C)CN(C(=O)OC(C)(C)C)c1cc(CCc2ccccc2)nc(NCc2ccccc2)n1`, the Ki at Estrogen receptor beta and at Estrogen receptor was greater than 1000 µM each time.
As to `CC(C)CCc1cc(NCC(C)C)nc(SCC(C)C)n1`, the Ki at Estrogen receptor beta and on Estrogen receptor was greater than 1000 µM each time.
On to `CC(C)CNc1nc(/C=C/c2ccccc2)cc(N(Cc2ccccc2)C(=O)OC(C)(C)C)n1`, for which the values for the Ki at Estrogen receptor beta and at Estrogen receptor were 132 µM and greater than 1000 µM, respectively.
Taken in the same sequence, the figures for `CC(C)CNc1cc(CCc2ccccc2)nc(N(C)CC(C)C)n1` were greater than 1000 µM and greater than 1000 µM.
In the same order, the values of `CC(C)CNc1nc(CCc2ccccc2)cc(N(Cc2ccccc2)C(=O)OC(C)(C)C)n1` are greater than 1000 µM and greater than 1000 µM.
Take `CC(C)CNc1nc(CCc2cccc3ccccc23)cc(N(C)CC(C)C)n1`: the Ki on Estrogen receptor beta is greater than 1000 µM.
Turning to `CC(C)CCc1cc(CCC(C)C)nc(NCc2cccc3ccccc23)n1`, the Ki on Estrogen receptor beta and on Estrogen receptor was greater than 1000 µM in each case.
Regarding `CC(C)CN(C)c1cc(CCc2cccc3ccccc23)nc(N(C)CC(C)C)n1`, the Ki on Estrogen receptor beta and at Estrogen receptor was greater than 1000 µM in each case.
Turning to `CC(C)CCc1cc(N(Cc2ccccc2)C(=O)OC(C)(C)C)nc(NCc2cccc3ccccc23)n1`, the inhibition constant (Ki) at Estrogen receptor beta and on Estrogen receptor was greater than 1000 µM throughout.
With `CC(C)CN(C)c1cc(CCc2ccccc2)nc(N(C)CC(C)C)n1`, the Ki at Estrogen receptor beta and on Estrogen receptor was greater than 1000 µM in each case.
In the case of `CC(C)CN(C(=O)OC(C)(C)C)c1cc(CCc2cccc3ccccc23)nc(NCc2cccc3ccccc23)n1`, the Ki on Estrogen receptor beta and at Estrogen receptor was greater than 1000 µM in each case.
On to `CC(C)CNc1cc(/C=C/c2ccccc2)nc(N(C)CC(C)C)n1`, for which the inhibitory constant (Ki) on Estrogen receptor beta and at Estrogen receptor was greater than 1000 µM each time.
On to `CC(C)CCc1cc(SCc2ccccc2)nc(SCc2ccccc2)n1`, for which the inhibitory constant (Ki) at Estrogen receptor beta and on Estrogen receptor was greater than 1000 µM each time.
For `c1ccc(CNc2cc(CCc3cccc4ccccc34)nc(NCc3cccc4ccccc34)n2)cc1`, the Ki at Estrogen receptor beta and on Estrogen receptor was greater than 1000 µM in each case.
On to `CC(C)CCc1cc(N(Cc2ccccc2)C(=O)OC(C)(C)C)nc(NCC(C)C)n1`, for which the Ki on Estrogen receptor beta and at Estrogen receptor was greater than 1000 µM throughout.
Regarding `CC(C)CCc1cc(N(CC(C)C)C(=O)OC(C)(C)C)nc(NCc2cccc3ccccc23)n1`, the Ki on Estrogen receptor beta and on Estrogen receptor was greater than 1000 µM each time.
For the molecule `C(=C\c1cc(/C=C/c2ccccc2)nc(NCc2cccc3ccccc23)n1)/c1ccccc1`, the Ki at Estrogen receptor beta and on Estrogen receptor was greater than 1000 µM each time.
On to `CCc1cc(NCC(C)C)nc(NCC(C)C)n1`, for which, at Estrogen receptor beta, the Ki was greater than 1000 µM.
In the case of `CC(C)CNc1nc(CCc2cccc3ccccc23)cc(NCc2ccccc2)n1`, the Ki at Estrogen receptor beta and at Estrogen receptor was greater than 1000 µM throughout.
`CC(C)(C)OC(=O)N(Cc1cccc2ccccc12)c1cc(/C=C/c2ccccc2)nc(NCc2cccc3ccccc23)n1`: the Ki on Estrogen receptor beta and on Estrogen receptor was greater than 1000 µM each time.
Regarding `CC(C)CCc1cc(S(=O)(=O)Cc2ccccc2)nc(S(=O)(=O)Cc2ccccc2)n1`, the Ki at Estrogen receptor beta and on Estrogen receptor was greater than 1000 µM each time.
In the case of `CC(C)CCc1cc(NCC(C)C)nc(NCc2cccc3ccccc23)n1`, the Ki at Estrogen receptor beta is greater than 1000 µM.
On to `C(=C\c1cc(NCc2ccccc2)nc(NCc2cccc3ccccc23)n1)/c1ccccc1`, for which the Ki on Estrogen receptor beta and at Estrogen receptor was greater than 1000 µM each time.
Take `CC(C)CCc1cc(N(Cc2cccc3ccccc23)C(=O)OC(C)(C)C)nc(NCC(C)C)n1`: the Ki on Estrogen receptor beta and on Estrogen receptor was greater than 1000 µM in each case.
Take `CC(C)CCc1cc(NCC(C)C)nc(S(=O)(=O)CC(C)C)n1`: the inhibition constant (Ki) on Estrogen receptor beta and on Estrogen receptor was greater than 1000 µM each time.
As for `c1ccc(CCc2cc(SCc3ccccc3)nc(SCc3ccccc3)n2)cc1`, the Ki at Estrogen receptor beta and on Estrogen receptor was greater than 1000 µM throughout.
Turning to `CC(C)CNc1cc(SCC(C)C)nc(NCC(C)C)n1`, the Ki at Estrogen receptor beta and at Estrogen receptor was greater than 1000 µM in each case.
With `CC(C)CN(C)c1cc(/C=C/c2ccccc2)nc(N(C)CC(C)C)n1`, the Ki on Estrogen receptor beta and on Estrogen receptor was greater than 1000 µM in each case.
Regarding `C(=C\c1cc(NCc2cccc3ccccc23)nc(NCc2cccc3ccccc23)n1)/c1ccccc1`, the Ki at Estrogen receptor beta and on Estrogen receptor was greater than 1000 µM in each case.
Turning to `CC(C)CNc1cc(S(=O)(=O)CC(C)C)nc(NCC(C)C)n1`, the Ki on Estrogen receptor beta and on Estrogen receptor was greater than 1000 µM each time.
For `CC(C)CNc1nc(CCc2ccccc2)cc(NCc2cccc3ccccc23)n1`, the Ki on Estrogen receptor beta and on Estrogen receptor was greater than 1000 µM each time.
For the molecule `CC(C)CNc1nc(CCc2cccc3ccccc23)cc(N(Cc2ccccc2)C(=O)OC(C)(C)C)n1`, the Ki on Estrogen receptor beta and on Estrogen receptor was greater than 1000 µM each time.
Consider `CC(C)CNc1cc(NCC(C)C)ncn1`, for which the Ki on Estrogen receptor was greater than 1000 µM.
Consider `CC(C)CS(=O)(=O)c1cc(CCc2ccccc2)nc(S(=O)(=O)CC(C)C)n1`, for which the inhibitory constant (Ki) at Estrogen receptor beta and on Estrogen receptor was greater than 1000 µM throughout.
In the case of `CC(C)CNc1cc(CCc2cccc3ccccc23)nc(NCc2cccc3ccccc23)n1`, the Ki at Estrogen receptor beta and on Estrogen receptor was greater than 1000 µM throughout.
In the case of `c1ccc(CNc2nc(CCc3cccc4ccccc34)cc(NCc3cccc4ccccc34)n2)cc1`, the Ki at Estrogen receptor beta and on Estrogen receptor was greater than 1000 µM throughout.
For `c1ccc(CNc2cc(NCc3ccccc3)nc(NCc3ccccc3)n2)cc1`, the Ki on Estrogen receptor beta and on Estrogen receptor was greater than 1000 µM each time.
Take `O=S(=O)(Cc1ccccc1)c1cc(CCc2ccccc2)nc(S(=O)(=O)Cc2ccccc2)n1`: the Ki at Estrogen receptor beta and on Estrogen receptor was greater than 1000 µM throughout.
Take `CC(C)CCc1nc(NCc2ccccc2)cc(NCC(C)C)n1`: the Ki on Estrogen receptor beta and on Estrogen receptor was greater than 1000 µM in each case.
For `CC(C)CCc1cc(SCC(C)C)nc(SCC(C)C)n1`, the Ki on Estrogen receptor beta and at Estrogen receptor was greater than 1000 µM each time.
Consider `CC(C)CNc1cc(OCC(C)C)nc(NCC(C)C)n1`, for which the Ki at Estrogen receptor beta and on Estrogen receptor was greater than 1000 µM each time.
For `CC(C)(C)OC(=O)N(Cc1ccccc1)c1cc(CCc2cccc3ccccc23)nc(NCc2cccc3ccccc23)n1`, the Ki at Estrogen receptor beta and on Estrogen receptor was greater than 1000 µM in each case.
As to `CC(C)CCc1cc(S(=O)(=O)CC(C)C)nc(S(=O)(=O)CC(C)C)n1`, the Ki at Estrogen receptor beta and at Estrogen receptor was greater than 1000 µM each time.
`c1ccc(CCc2cc(NCc3ccccc3)nc(NCc3cccc4ccccc34)n2)cc1`: the inhibition constant (Ki) at Estrogen receptor beta and at Estrogen receptor was greater than 1000 µM throughout.
Consider `CC(C)CCc1nc(NCC(C)C)cc(NCC(C)C)n1`, for which the Ki on Estrogen receptor beta and at Estrogen receptor was greater than 1000 µM each time.
With `CC(C)CCc1cc(CCC(C)C)nc(NCC(C)C)n1`, the Ki at Estrogen receptor beta and on Estrogen receptor was greater than 1000 µM each time.
As for `CC(C)CNc1nc(CCc2ccccc2)cc(N(C)CC(C)C)n1`, the Ki on Estrogen receptor beta was greater than 1000 µM.
Turning to `CC(C)CCc1cc(N(Cc2cccc3ccccc23)C(=O)OC(C)(C)C)nc(NCc2ccccc2)n1`, the Ki on Estrogen receptor beta and on Estrogen receptor was greater than 1000 µM throughout.
Regarding `CC(C)CCc1cc(NCc2cccc3ccccc23)nc(NCC(C)C)n1`, the Ki on Estrogen receptor beta was greater than 1000 µM.
In the case of `CC(C)CNc1nc(CCc2cccc3ccccc23)cc(N(Cc2cccc3ccccc23)C(=O)OC(C)(C)C)n1`, the Ki on Estrogen receptor beta and on Estrogen receptor was greater than 1000 µM each time.
Turning to `CC(C)CCc1cc(OCC(C)C)nc(OCC(C)C)n1`, the inhibitory constant (Ki) on Estrogen receptor beta and on Estrogen receptor was greater than 1000 µM each time.
Regarding `CC(C)CNc1cc(CCc2cccc3ccccc23)nc(N(C)CC(C)C)n1`, the Ki on Estrogen receptor beta and on Estrogen receptor was greater than 1000 µM throughout.
Take `CC(C)CCc1cc(N(CC(C)C)C(=O)OC(C)(C)C)nc(NCc2ccccc2)n1`: the Ki at Estrogen receptor beta and at Estrogen receptor was greater than 1000 µM each time.
For the molecule `CC(C)CCc1cc(N(C)CC(C)C)nc(NCC(C)C)n1`, the Ki at Estrogen receptor beta and on Estrogen receptor was greater than 1000 µM throughout.
Take `CC(C)CN(C(=O)OC(C)(C)C)c1cc(CCc2cccc3ccccc23)nc(NCc2ccccc2)n1`: the Ki on Estrogen receptor beta and on Estrogen receptor was greater than 1000 µM in each case.
As to `CC(C)CCc1cc(N(C)CC(C)C)nc(N(C)CC(C)C)n1`, the Ki at Estrogen receptor beta and on Estrogen receptor was greater than 1000 µM each time.
`CC(C)CNc1nc(CCc2cccc3ccccc23)cc(NCc2cccc3ccccc23)n1`: the Ki at Estrogen receptor beta and on Estrogen receptor was greater than 1000 µM each time.

A word on the Ki: it is a measure of affinity in units of concentration, obtained from inhibition or displacement.
